Reference: paper PMC6579116 (Macromolecular bioscience, 2019)

What was measured:
[1] = Treatment study serum chemistry; assay type: in vivo, mouse; details: for Creatine: 6 mg/kg
[2] = test system: atherosclerosis in LDLR KO mice fed high fat diet; assay: Atherosclerosis treatment study; assay type: in vivo, mouse; details: both sexes; IV twice per week for 8 weeks
Procedure, shortened: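 LDLR KO mice on high-fat diet (20% fat, 0.2% cholesterol, 34% sucrose) from 4 weeks of age. After 14 weeks on diet, IV injection under isoflurane (dorsal penile vein, males; retro-orbital, females) twice weekly for 8 weeks. […] Controls: PBS, scrambled PA. Aortic root sections stained with Oil Red O; plaque area/total root area. n=8–10 mice/group; ANOVA with post-hoc t-test.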

[3] = TEM analysis of nanofiber formation, diameter and length; assay type: physicochemical; details: 1 mM in PBS, 30 measurements from three images; for Length, Average / Length, Median: ImageJ
Procedure, shortened: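 Nanofiber diameter and length were measured by hand on TEM images in ImageJ; overlapping fibers ruled out automated tracing.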

[4] = male LDLR KO mice, IV twice per week for 8 weeks

Compound	liver toxicity: aspartate aminotransferase (AST) in the blood in comparison to PBS, male mice ([1]; mouse, in vivo, iv)	reversal of atherosclerosis from baseline levels [2]	liver toxicity: aspartate aminotransferase (AST) in the blood in comparison to PBS, male mice [1, 4]	Creatine ([1]; mouse, in vivo, iv)	Diameter, Max. [3] [nm]	Diameter, Min. [3] [nm]	Length, Max. [3] [nm]	Length, Min. [3] [nm]	Length, Average [3] [nm]	Length, Median [3] [nm]
O=C(O)Cc1cccc(OCCCN(Cc2cccc(C(F)(F)F)c2Cl)CC(c2ccccc2)c2ccccc2)c1 [LXR, GW3965, reference compound]	significantly elevated levels	approximately 5%	–	–	–	–	–	–	–	–
C16-V2A2E2-C-DWFAKDYFKKAFVEEFAK-NH2 [Scr PA]	–	–	significantly elevated levels	0(0–0.1) 0(0–0.1) 0(0–0.1) U/L	18.3	8.8	1472.9	30.0	403.8	257.6
C16-V2A2E2-G-DWFKAFYDKVAEKFKEAF-NH2 [ApoA1 PA]	–	–	Neither ApoA1-LXR PAs nor ApoA1 PAs increased AST levels	0(0–0.1) 0(0–0.1) 0(0–0.1) U/L	14.4	6.2	2183.3	39.4	626.9	615.9
